Consider two compounds from article PMC3103643 (Journal of natural products, 2011).

In test [1] the test system is HT-29 human colon cancer cells. Put plainly: Cytotoxicity assay. The test is classed as cell-based. To be noted: three days incubation, SRB. The method, boiled down: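 HT-29 cells were trypsinized and seeded, then treated with test compound in DMSO at serial dilutions, with DMSO as negative control and paclitaxel as positive control, for three days at 37 °C, 5% CO2. Cells were fixed for 30 min at room temperature, washed, dried overnight and stained with SRB. Dye was solubilized in tris-base buffer and read at 515 nm. ED50 came from nonlinear regression, triplicates, two independent experiments.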

In test [2] the target is p65 subunit of NF-κB (Homo sapiens, UniProt Q04206). Put plainly: Enzyme-based ELISA NF-κB p65 inhibition assay. To be noted: read-out: NF-κB p65 inhibition IC50, HeLa cell nuclear extracts. In general terms: An ELISA detects its analyte on a solid surface through an enzyme-linked reagent.
Test [3] has as its system HT-29 (colon adenocarcinoma), MCF-7 (breast cancer), and MDA-MB-435 (melanoma). Put plainly: In vivo hollow fiber assay. The settings on record: highest dose used 20 mg/kg; ip. Also noted: species or system human. The method, boiled down:
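Hollow fibers carried HT-29, MCF-7 and MDA-MB-435 cells. Test compounds and the paclitaxel positive control were dosed ip across 1–20 mg/kg.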

Bounds are passed on as bounds.

As a reminder, the IC50 is the concentration at which inhibition is half-maximal.

p65 subunit of NF-κB, sequence (Q04206 whole entry): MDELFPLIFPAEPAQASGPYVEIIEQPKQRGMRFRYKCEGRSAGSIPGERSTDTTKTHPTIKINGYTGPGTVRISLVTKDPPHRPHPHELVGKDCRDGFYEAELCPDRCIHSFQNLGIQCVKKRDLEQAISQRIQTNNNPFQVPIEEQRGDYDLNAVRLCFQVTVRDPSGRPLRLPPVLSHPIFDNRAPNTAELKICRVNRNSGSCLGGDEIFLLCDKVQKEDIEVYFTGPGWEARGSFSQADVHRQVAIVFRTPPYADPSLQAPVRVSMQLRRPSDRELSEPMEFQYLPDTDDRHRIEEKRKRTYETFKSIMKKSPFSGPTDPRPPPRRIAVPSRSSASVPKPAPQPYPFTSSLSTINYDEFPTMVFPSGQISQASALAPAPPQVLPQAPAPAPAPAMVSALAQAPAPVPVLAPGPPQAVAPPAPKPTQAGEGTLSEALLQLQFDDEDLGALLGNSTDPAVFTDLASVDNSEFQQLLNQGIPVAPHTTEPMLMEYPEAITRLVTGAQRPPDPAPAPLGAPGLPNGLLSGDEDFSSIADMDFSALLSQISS

In the case of “1,3,7-trihydroxy-2,4-diisoprenylxanthone [Compound 5]”, in test [1], the “cytotoxicity ED50 towards HT-29 cells” value was greater than 10000 nM. Further, in test [2], the IC50 came out at 2900 nM.

In the case of `COc1c(OC(C)=O)cc2oc3cc(OC(C)=O)c(CC=C(C)C)c(O)c3c(=O)c2c1CC=C(C)C` [Compound 8, 3,6-di-O-acetyl-α-mangostin], in test [3], the “activity in in vivo hollow fiber assay” value was “inactive”.
